{"data": "Experimental data of several laboratories", "target": "Calcium/calmodulin-dependent protein kinase type 1G (CAMK1G, Homo sapiens, UniProt Q96NX5)", "note": "Each line is one published result; the experiments were not run side by side."}
{"Compound": "Cc1sc(C(=O)NC2COC2)cc1-n1cc(NC(=O)Nc2c(F)cccc2Cl)cn1", "read-out": "enzyme activity", "action": "inhibitor", "tested at": "10 µM", "measurement": "remaining activity", "result": "93.1%"}
{"Compound": "N#CCCc1ccc2c(c1)-c1[nH]c3ccc([N+](=O)[O-])cc3c1CC(=O)N2", "read-out": "cell-free assay", "tested at": "0.5 µM", "measurement": "remaining signal", "result": "103%"}
{"Compound": "O=C(NCCCC1CCCCC1)c1ccc(CNC(=O)c2cnn(-c3ccccc3)c2C(F)(F)F)cc1", "read-out": "cell-free assay", "method": "competition with immobilised ligand", "tested at": "0.1 µM", "measurement": "remaining binding", "result": "100%"}
{"Compound": "Cc1cc(NC(=O)c2cccc3cc(-c4cccc5[nH]nc(N)c45)ccc23)ccc1F", "read-out": "enzyme activity", "action": "inhibitor", "tested at": "0.1 µM", "measurement": "activity vs control", "result": "102%"}
{"Compound": "COc1cc(Cl)c(C(=O)N[C@@H](CN[C@H]2CC[C@@H](N)CC2)Cc2ccc(C#N)cc2)cc1-c1ccc(CN[C@H](C)c2ccc(C)cc2)o1", "read-out": "enzyme activity", "action": "inhibitor", "tested at": "1 µM", "measurement": "remaining activity", "result": "99%"}
{"Compound": "CC(C)(O)[C@H]1CC[C@H](Nc2ccc3ncc(-c4cccc(C(F)(F)F)c4)n3n2)CC1", "read-out": "enzyme activity", "action": "inhibitor", "tested at": "1 µM", "measurement": "remaining activity", "result": "81.6%"}
{"Compound": "CO[C@@H](C)c1c(Nc2ccc([C@@H](N(C)C(=O)C3CCS(=O)(=O)CC3)C(F)(F)F)cc2)cnc2cc(Cl)nn12", "read-out": "cell-free assay", "method": "competition with immobilised ligand", "tested at": "1 µM", "measurement": "remaining binding", "result": "100%"}
{"Compound": "COc1cc2c(Nc3ccc(Br)cc3F)ncnc2cc1OCC1CCN(C)CC1", "read-out": "cell-free assay", "tested at": "0.5 µM", "measurement": "remaining signal", "result": "101%"}
{"Compound": "Nc1ncnc2occ(-c3ccc(NC(=O)Nc4cc(C(F)(F)F)ccc4F)cc3)c12", "read-out": "cell-free assay", "tested at": "20 µM", "measurement": "remaining signal", "result": "41%"}
{"Compound": "Cc1ccc(C(=O)Nc2ccc(CN3CCN(C)CC3)c(C(F)(F)F)c2)cc1C#Cc1cnc2cccnn12", "read-out": "cell-free assay", "tested at": "23.5 nM", "measurement": "remaining signal", "result": "95%"}
{"Compound": "O=C1Nc2ccc(Cl)cc2C1=Cc1cc(Cl)c(O)c(Cl)c1", "read-out": "cell-free assay", "tested at": "0.5 µM", "measurement": "remaining signal", "result": "96.6%"}
{"Compound": "O=C1NC(c2ccccn2)Sc2ccccc21 (stereo not drawn)", "read-out": "cell-free assay", "method": "competition with immobilised ligand", "tested at": "1 µM", "measurement": "remaining binding", "result": "100%"}
{"Compound": "CN1CC(Oc2cnc(C#N)cc2-c2ccn3nc(NC(=O)C4CC4)cc3c2)C1", "read-out": "enzyme activity", "action": "inhibitor", "tested at": "1 µM", "measurement": "inhibition", "result": "-1%"}
{"Compound": "O=C(Nc1cnn(-c2csc(C(=O)NC3COC3)c2)c1)Nc1ccccc1Cl", "read-out": "enzyme activity", "action": "inhibitor", "tested at": "5 µM", "measurement": "remaining activity", "result": "94.2%"}
{"Compound": "c1ccc(N2CCN(Cc3nc4ccccc4[nH]3)CC2)nc1", "read-out": "cell-free assay", "method": "competition with immobilised ligand", "tested at": "1 µM", "measurement": "remaining binding", "result": "100%"}
